From ChEMBL document CHEMBL1154792, “chi-Conopeptide pharmacophore development: toward a novel class of norepinephrine transporter inhibitor (Xen2174) for pain” (J Med Chem, 2009)
Activity calls are given as the source filed them. Where a SMILES comes first, the peptide text is derived from it. Bridges are numbered along the chain shown (N, C = ends). [ ]: non-standard residue; d: D form. Pro(3S-OH) = O=C(O)[C@H]1NCC[C@@H]1O; pGlu = O=C1CC[C@@H](C(=O)O)N1

What was measured:
[1] = molecular target: Sodium-dependent noradrenaline transporter (Homo sapiens, UniProt P23975); experiment: Displacement of [3H]nisoxetine from human NET expressed in COS7 cells; type: cell-based; conditions: COS-7
Sequence of Sodium-dependent noradrenaline transporter (P23975 whole entry): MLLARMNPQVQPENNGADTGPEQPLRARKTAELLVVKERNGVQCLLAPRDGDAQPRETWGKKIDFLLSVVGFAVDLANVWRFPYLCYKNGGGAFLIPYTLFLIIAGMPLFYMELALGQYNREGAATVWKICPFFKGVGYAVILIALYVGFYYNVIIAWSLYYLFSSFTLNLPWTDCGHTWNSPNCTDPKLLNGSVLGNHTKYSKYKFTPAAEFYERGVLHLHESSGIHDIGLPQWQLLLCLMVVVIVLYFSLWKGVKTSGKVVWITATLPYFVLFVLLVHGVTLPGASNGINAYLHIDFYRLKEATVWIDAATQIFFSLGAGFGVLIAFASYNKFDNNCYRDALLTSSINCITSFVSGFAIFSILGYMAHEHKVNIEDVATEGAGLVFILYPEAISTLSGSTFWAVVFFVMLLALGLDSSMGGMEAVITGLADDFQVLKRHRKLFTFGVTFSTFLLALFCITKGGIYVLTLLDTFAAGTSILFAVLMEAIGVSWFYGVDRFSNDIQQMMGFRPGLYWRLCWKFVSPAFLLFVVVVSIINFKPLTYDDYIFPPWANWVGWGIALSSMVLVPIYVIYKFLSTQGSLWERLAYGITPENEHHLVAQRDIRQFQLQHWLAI
How it was run: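 Membranes from COS-7 cells transfected with human NET were incubated with [3H]nisoxetine (4.3 nM) with or without peptide (1 nM to 100 μM, triplicate) for 1 h at RT. Filter-retained radioactivity was counted by liquid scintillation, and values are given as pIC50. Data are means of 2–5 experiments in triplicate; peptide concentration was set by calibrated HPLC at 214 nm.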

COS-7 = experiment: Displacement of [3H]nisoxetine from rat NET expressed in COS7 cells; type: cell-based
Rattus norvegicus [2] = species: Rattus norvegicus; experiment: Toxicity in CCI rat pain model assessed as side effects; type: organism-based; conditions: in vivo
How it was run: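 Rats with unilateral sciatic chronic constriction injury received a single intrathecal bolus via an implanted cannula 14 days after surgery, with morphine and vehicle as comparators. Compound-related behavioural observations were recorded alongside von Frey paw-withdrawal testing. Three animals per analogue.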

Rattus norvegicus [3] = experiment: Antiallodynic activity in CCI rat pain model assessed as efficayin ipsilateral hind paw withdrawal threshold at 0.2 nM, iv; type: functional, organism-based
How it was run: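 Unilateral chronic constriction injury of the sciatic nerve in rats. At 14 days post-surgery, a single bolus was given via a chronically implanted intrathecal cannula; morphine and vehicle were comparators. Mechanical allodynia was measured with calibrated von Frey filaments as paw withdrawal threshold in the ipsilateral hindpaw, relative to the pre-dose value. Three animals per analogue; dose chosen from NET potency.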

| Compound | Activity [1] | also measured |
| --- | --- | --- |
| CC(C)C[C@@H]1NC(=O)[C@H](CCCCN)NC(=O)[C@H](Cc2ccc(O)cc2)NC(=O)CNC(=O)[C@@H]2CSSC[C@H](NC1=O)C(=O)N[C@@H](Cc1cnc[nH]1)C(=O)N1Cc3ccccc3C[C@H]1C(=O)N[C@H](C(=O)O)CSSC[C@H](NC(=O)[C@@H](NC(=O)CNC(=O)[C@@H]1CCC(=O)N1)C(C)C)C(=O)N2 | Active | Activity (COS-7): Active |
| CCCC[C@H](N)C(=O)NCC(=O)N[C@H](C(=O)N[C@H]1CSSC[C@@H](C(=O)O)NC(=O)[C@@H]2[C@@H](O)CCN2C(=O)[C@H](Cc2cnc[nH]2)NC(=O)[C@@H]2CSSC[C@H](NC1=O)C(=O)NCC(=O)N[C@@H](Cc1ccc(O)cc1)C(=O)N[C@@H](CCCCN)C(=O)N[C@@H](CC(C)C)C(=O)N2)C(C)C | – | Activity (Rattus norvegicus [2]): Toxic |
| CC(C)C[C@@H]1NC(=O)[C@H](CCCCN)NC(=O)[C@H](Cc2ccc(O)cc2)NC(=O)CNC(=O)[C@@H]2CSSC[C@H](NC1=O)C(=O)N[C@@H](Cc1cnc[nH]1)C(=O)N1CC[C@H](O)[C@H]1C(=O)N[C@H](C(=O)O)CSSC[C@H](NC(=O)[C@@H](NC(=O)CNC(=O)[C@H](CC(N)=O)NC(=O)[C@@H](N)Cc1c[nH]c3ccccc13)C(C)C)C(=O)N2 | – | Activity (Rattus norvegicus [2]): Toxic |
| COc1ccc(C[C@@H]2NC(=O)CNC(=O)[C@@H]3CSSC[C@H](NC(=O)[C@H](CC(C)C)NC(=O)[C@H](CCCCN)NC2=O)C(=O)N[C@@H](Cc2cnc[nH]2)C(=O)N2CC[C@H](O)[C@H]2C(=O)N[C@H](C(=O)O)CSSC[C@H](NC(=O)[C@@H](NC(=O)CNC(=O)[C@@H]2CCC(=O)N2)C(C)C)C(=O)N3)c(OC)c1 | inactive | – |
| CC(C)C[C@@H]1NC(=O)[C@H](CCCCN)NC(=O)[C@H]2CCCN2C(=O)CNC(=O)[C@@H]2CSSC[C@H](NC1=O)C(=O)N[C@@H](Cc1cnc[nH]1)C(=O)N1CC[C@H](O)[C@H]1C(=O)N[C@H](C(=O)O)CSSC[C@H](NC(=O)[C@@H](NC(=O)CNC(=O)[C@@H]1CCC(=O)N1)C(C)C)C(=O)N2 | inactive | – |
| CC(C)C[C@@H]1NC(=O)[C@H](CCCCN)NC(=O)[C@H](Cc2ccccc2)NC(=O)CNC(=O)[C@@H]2CSSC[C@H](NC1=O)C(=O)N[C@@H](Cc1cnc[nH]1)C(=O)N1CC[C@H](O)[C@H]1C(=O)N[C@H](C(=O)O)CSSC[C@H](NC(=O)[C@@H](NC(=O)CNC(=O)[C@@H]1CCC(=O)N1)C(C)C)C(=O)N2 ([pGlu]GVCCGFKLCH[Pro(3S-OH)]C-OH; disulfide 4-13, 5-10) | inactive | – |
| COc1ccc(C[C@H]2CC(=O)N[C@@H](CCCCN)C(=O)N[C@@H](CC(C)C)C(=O)N[C@H]3CSSC[C@H](NC(=O)[C@@H](NC(=O)[C@@H](NC(=O)CNC(=O)[C@@H]4CCC(=O)N4)C(C)C)CSSC[C@@H](C(=O)O)NC(=O)[C@@H]4[C@@H](O)CCN4C(=O)[C@H](Cc4cnc[nH]4)NC3=O)C(=O)NCC(=O)N2)cc1 | inactive | – |
| CC(C)C[C@@H]1NC(=O)[C@H](CCCCN)NC(=O)[C@H](Cc2ccc(O)cc2)NC(=O)CNC(=O)[C@@H]2CSSC[C@H](NC1=O)C(=O)N[C@@H](Cc1cnc[nH]1)C(=O)N1CC[C@H](O)[C@H]1C(=O)N[C@H](C(=O)O)CSSC[C@H](NC(=O)[C@@H](NC(=O)CNC(=O)[C@H](N)CCCNC(=N)N)C(C)C)C(=O)N2 | – | Activity (Rattus norvegicus [2]): Toxic |
| CC(C)C[C@@H]1NC(=O)[C@H](CCCCN)NC(=O)[C@H](Cc2ccc(O)cc2)NC(=O)CNC(=O)[C@@H]2CSSC[C@H](NC1=O)C(=O)N[C@@H](Cc1cnc[nH]1)C(=O)N1CC[C@H](O)[C@H]1C(=O)N[C@H](C(=O)O)CSSC[C@H](NC(=O)[C@@H](NC(=O)CNC(=O)[C@H](CC(N)=O)NC(=O)[C@@H](N)CCc1ccccc1)C(C)C)C(=O)N2 | – | Activity (Rattus norvegicus [3]): Active; Activity (Rattus norvegicus [2]): Toxic |
| CC(C)C[C@@H]1NC(=O)[C@H](CCCCN)NC(=O)[C@H](Cc2ccc(O)cc2)NC(=O)CNC(=O)[C@@H]2CSSC[C@H](NC1=O)C(=O)N[C@@H](Cc1cnc[nH]1)C(=O)N1CC[C@H](O)[C@H]1C(=O)N[C@@H](C(=O)O)CSSC[C@@H](NC(=O)[C@@H](NC(=O)CNC(=O)[C@@H]1CCC(=O)N1)C(C)C)C(=O)N2 | Active | – |
| CC(C)C[C@@H]1NC(=O)[C@H](CCCCN)NC(=O)[C@H](Cc2ccc(O)cc2)NC(=O)CNC(=O)[C@@H]2CSSC[C@H](NC1=O)C(=O)N[C@@H](Cc1cnc[nH]1)C(=O)N[C@H](CCCCN)C(=O)N[C@H](C(=O)O)CSSC[C@H](NC(=O)[C@@H](NC(=O)CNC(=O)[C@@H]1CCC(=O)N1)C(C)C)C(=O)N2 | Active | Activity (COS-7): Active |
| CC[C@H](C)[C@@H]1NC(=O)CNC(=O)[C@@H]2CSSC[C@H](NC(=O)[C@H](CC(C)C)NC(=O)[C@H](CCCCN)NC1=O)C(=O)N[C@@H](Cc1cnc[nH]1)C(=O)N1CC[C@H](O)[C@H]1C(=O)N[C@H](C(=O)O)CSSC[C@H](NC(=O)[C@@H](NC(=O)CNC(=O)[C@@H]1CCC(=O)N1)C(C)C)C(=O)N2 | inactive | – |
| CC(C)C[C@@H]1NC(=O)[C@H](CCCCN)NC(=O)[C@H](CC2CCCCC2)NC(=O)CNC(=O)[C@@H]2CSSC[C@H](NC1=O)C(=O)N[C@@H](Cc1cnc[nH]1)C(=O)N1CC[C@H](O)[C@H]1C(=O)N[C@H](C(=O)O)CSSC[C@H](NC(=O)[C@@H](NC(=O)CNC(=O)[C@@H]1CCC(=O)N1)C(C)C)C(=O)N2 | inactive | – |
| CC(C)C[C@@H]1NC(=O)[C@H](CCCCN)NC(=O)[C@H](Cc2ccc(O)cc2)NC(=O)CNC(=O)[C@H]2CSSC[C@@H](NC1=O)C(=O)N[C@@H](Cc1cnc[nH]1)C(=O)N1CC[C@H](O)[C@H]1C(=O)N[C@H](C(=O)O)CSSC[C@H](NC(=O)[C@@H](NC(=O)CNC(=O)[C@@H]1CCC(=O)N1)C(C)C)C(=O)N2 | inactive | – |
| CC(C)C[C@@H]1NC(=O)[C@H](CCCCN)NC(=O)[C@@H](Cc2ccc(O)cc2)NC(=O)CNC(=O)[C@@H]2CSSC[C@H](NC1=O)C(=O)N[C@@H](Cc1cnc[nH]1)C(=O)N1CC[C@H](O)[C@H]1C(=O)N[C@H](C(=O)O)CSSC[C@H](NC(=O)[C@@H](NC(=O)CNC(=O)[C@@H]1CCC(=O)N1)C(C)C)C(=O)N2 | inactive | – |
| CC(C)C[C@@H]1NC(=O)[C@H](CCCCN)NC(=O)[C@H](Cc2ccc(O)cc2)NC(=O)CNC(=O)[C@@H]2CSSC[C@H](NC1=O)C(=O)N[C@@H](Cc1cnc[nH]1)C(=O)N1CC[C@H](O)[C@H]1C(=O)N[C@H](C(=O)O)CSSC[C@H](NC(=O)[C@@H](NC(=O)CNC(=O)[C@H](N)CC(N)=O)C(C)C)C(=O)N2 | – | Activity (Rattus norvegicus [2]): Toxic |
| CC(C)C[C@@H]1NC(=O)[C@H](CCCCN)NC(=O)[C@H](Cc2c[nH]c3ccccc23)NC(=O)CNC(=O)[C@@H]2CSSC[C@H](NC1=O)C(=O)N[C@@H](Cc1cnc[nH]1)C(=O)N1CC[C@H](O)[C@H]1C(=O)N[C@H](C(=O)O)CSSC[C@H](NC(=O)[C@@H](NC(=O)CNC(=O)[C@@H]1CCC(=O)N1)C(C)C)C(=O)N2 | inactive | – |
| CC(C)C[C@@H]1NC(=O)[C@H](CCCCN)NC(=O)[C@H](CO)NC(=O)CNC(=O)[C@@H]2CSSC[C@H](NC1=O)C(=O)N[C@@H](Cc1cnc[nH]1)C(=O)N1CC[C@H](O)[C@H]1C(=O)N[C@H](C(=O)O)CSSC[C@H](NC(=O)[C@@H](NC(=O)CNC(=O)[C@@H]1CCC(=O)N1)C(C)C)C(=O)N2 ([pGlu]GVCCGSKLCH[Pro(3S-OH)]C-OH; disulfide 4-13, 5-10) | inactive | – |
| CC(C)C[C@@H]1NC(=O)[C@H](CCCCN)NC(=O)[C@H](Cc2ccc(O)cc2)NC(=O)CNC(=O)[C@@H]2CSSC[C@H](NC1=O)C(=O)N[C@@H](Cc1cnc[nH]1)C(=O)N[C@H](Cc1ccc(O)cc1)C(=O)N[C@H](C(=O)O)CSSC[C@H](NC(=O)[C@@H](NC(=O)CNC(=O)[C@@H]1CCC(=O)N1)C(C)C)C(=O)N2 | Active | Activity (COS-7): Active |
| CC(C)C[C@@H]1NC(=O)[C@H](CCCCN)NC(=O)[C@H](Cc2ccc(O)cc2)NC(=O)CNC(=O)[C@H]2CSSC[C@@H](NC1=O)C(=O)N[C@@H](Cc1cnc[nH]1)C(=O)N1CC[C@H](O)[C@H]1C(=O)N[C@@H](C(=O)O)CSSC[C@@H](NC(=O)[C@@H](NC(=O)CNC(=O)[C@@H]1CCC(=O)N1)C(C)C)C(=O)N2 | inactive | – |
| CC(C)C[C@@H]1NC(=O)[C@H](CCCCN)NC(=O)[C@H](Cc2ccc(O)cc2)NC(=O)CNC(=O)[C@@H]2CSSC[C@H](NC1=O)C(=O)N[C@@H](Cc1cnc[nH]1)C(=O)N[C@H](CCC(=O)O)C(=O)N[C@H](C(=O)O)CSSC[C@H](NC(=O)[C@@H](NC(=O)CNC(=O)[C@@H]1CCC(=O)N1)C(C)C)C(=O)N2 | Active | Activity (COS-7): Active |
| COc1ccc(C[C@H]2NC(=O)[C@H](Cc3cnc[nH]3)NC(=O)[C@@H]3CSSC[C@H](NC(=O)[C@@H](NC(=O)[C@@H](NC(=O)CNC(=O)[C@@H]4CCC(=O)N4)C(C)C)CSSC[C@@H](C(=O)O)NC2=O)C(=O)NCC(=O)N[C@@H](Cc2ccc(O)cc2)C(=O)N[C@@H](CCCCN)C(=O)N[C@@H](CC(C)C)C(=O)N3)cc1 | Active | – |
| CC(C)C[C@@H]1NC(=O)[C@H](CCCCN)NC(=O)[C@H](Cc2ccc(O)cc2)NC(=O)CNC(=O)[C@@H]2CSSC[C@@H](NC1=O)C(=O)N[C@@H](Cc1cnc[nH]1)C(=O)N1CC[C@H](O)[C@H]1C(=O)N[C@H](C(=O)O)CSSC[C@H](NC(=O)[C@@H](NC(=O)CNC(=O)[C@@H]1CCC(=O)N1)C(C)C)C(=O)N2 | inactive | – |
